Measurements taken from paper PMC4356685 (International Journal of Nanomedicine, 2015).

Columns and labels:
4T1 cells = experiment: In vitro cytotoxicity, WST-8 assay; format: cell-based, mouse; conditions: 48 hours, WST-8, n=5
[1] = Pharmacokinetic studies in rats; format: in vivo, Sprague Dawley (SD) rats
Procedure, shortened: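 Female SD rats (200±20 g), three per group, received a single tail-vein injection in 0.9% saline (10 mg/kg drug-equivalent). Retro-orbital blood was taken at 5, 15 and 30 min and at 1, 1.5, 2, 4, 7, 10 and 24 h into heparinized tubes. Plasma was stored at −20°C, extracted, redissolved in acetonitrile, filtered and quantified by HPLC against spiked-plasma standard curves. Parameters came from a two-compartment model fit.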

4T1 murine breast tumors = experiment: In vivo anticancer efficacy; conditions: 4T1 tumor-bearing BALB/c mice, PTX 10 mg/kg i.v. at days 10, 13, 16, 19
Procedure, shortened: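 Female BALB/c mice (4–6 weeks old) were inoculated subcutaneously in the left back, under anesthesia, with ~5×10^5 4T1 cells in PBS. Dosing began at a tumor volume of about 50–100 mm3: 10 mg/kg drug-equivalent by tail-vein injection on days 10, 13, 16 and 19 after inoculation, with a normal-saline control. Tumors (V = L×W²/2) and body weight were measured every 2 days until day 23. Survival was followed until death from tumor growth or treatment.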

[2] = Toxicity in tumor-bearing mice; format: in vivo; conditions: PTX 10 mg/kg i.v. in 4T1 tumor-bearing BALB/c mice
[3] = Sprague-Dawley, rat, plasma, iv, 10 mg/kg
[4] = rats, i.v. tail vein, 10 mg/kg of PTX, two-compartment model

## CC(=O)O[C@H]1C(=O)[C@@]2(C)[C@H]([C@H](OC(=O)c3ccccc3)[C@]3(O)C[C@H](OC(=O)[C@H](O)[C@@H](NC(=O)c4ccccc4)c4ccccc4)C(C)=C1C3(C)C)[C@]1(OC(C)=O)CO[C@@H]1C[C@@H]2O [Free PTX, paclitaxel]
4T1 cells
  cytotoxicity (cell viability) compared with other formulations: stronger inhibition effects compared to the PEGylated nanoparticles
[1]; [3]
  AUC(0-inf): 49200 ± 16900 ng·h/mL
  AUC(0-t): 46600 ± 16800 ng·h/mL
  clearance: 8.5 mL/min/kg
  k el: 0.000511 s⁻¹
[1]; [4]
  K12 (transfer rate constant from central to periphery compartment): 0.45 ± 0.33 h⁻¹
  K21 (transfer rate constant from periphery to central compartment): 0.55 ± 0.24 h⁻¹
  V1 (volume of central compartment): 0.28 ± 0.02 L/kg
  V2 (volume of periphery compartment): 0.21 ± 0.12 L/kg
4T1 murine breast tumors
  median survival time: 31 days
4T1 murine breast tumors; n=8
  tumor inhibition rate: 32.5%
[2]
  acute toxicity / deaths after intravenous injection: some deaths were observed a few minutes after the injection
